MsrA act: bovine methionine sulfoxide reductase A activation; purified bovine MsrA, absorbance read-out; activation, % at 10.6 µM; actives 0.3% (n = 360,000); AID 602163; in the data active = activation above about 7.5%;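 also: 0% = vehicle and 100% = reference activator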
MsrA inhibitor: inhibits bovine methionine sulfoxide reductase A; purified bovine MsrA, absorbance read-out; inhibition, % at 15.5 µM; actives 0.75% (n = 360,000); in the data active = inhibition above about 4.5%;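 also: 0% = vehicle wells with enzyme and 100% = reference inhibitor wells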
NadD inh: inhibitors of Staphylococcus aureus NadD; AID 602399; actives 0.78% (n = 360,000); inhibition, % at 20 µM; purified NadD enzyme, colorimetric absorbance read-out; in the data active = inhibition above about 26%
NR2E3 ag-1: agonists of human nuclear receptor NR2E3; Q9Y5X4; GST-NR2E3/biotin-RetCOR TR-FRET, 1536-well; inhibition of corepressor binding, % at 4.78 µM; actives 0.12% (n = 320,000);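 active = percent inhibition above the cutoff of mean plus 3 SD of all tested compounds, set per screening campaign, cut at about 20% in these data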;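 also: 0% = DMSO wells and 100% = biotin wells as full block of FRET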
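Material: NR2E3–RetCOR corepressor complex / Incubation: Compound–protein incubation for 5 h at 4 °C / Dosing: compound at 4.8 µM, single dose / Detection: time-resolved FRET / Benchmarks: high control biotin, low control 0.6% DMSO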
NR2E3 ag-2: agonists of human NR2E3 nuclear receptor; CHO-S Gal4-NCOR/VP16-NR2E3 two-hybrid, luciferase; inhibition of corepressor binding, % at 3.98 µM; actives 0.35% (n = 360,000); AID 602229;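 active = inhibition above the mean of all tested compounds plus 3 SD, cut at about 70% in these data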;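 also: 0% = DMSO with NR2E3 transfected cells and 100% = cells lacking NR2E3 construct; higher means lower luciferase signal from less NR2E3 corepressor binding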
GalR3 antag: human GalR3 antagonism | O60755 | inhibition, % at 3 µM | actives 0.44% (n = 360,000) | HEK293 GalR3-CNG cAMP membrane potential fluorescence; galR3 body fused to GalR1 C-terminus;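 active = inhibition above the screen-wide average plus 3 SD, cut at about 13% in these data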;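 also: forskolin and galanin both at EC90 stimulate the cells; cAMP rise reported by CNG channel membrane potential dye signal; 0% = forskolin plus galanin with DMSO and 100% = forskolin alone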
NR2E3 ag confirm: confirmation of human NR2E3 nuclear receptor agonists; shares compounds with NR2E3 ag-1; cell-free NR2E3 corepressor release, TR-FRET, 5 h; activation (reported as inhibition), % at 3.98 µM; actives 39% (n = 360); in the data active = activation above about 20%
PPARg-NCOR2 ctr: releases PPARgamma from NCOR2 in NR2E3 counter-screen. shares compounds with NR2E3 ag-1. TR-FRET PPARg-NCOR2 coregulator interaction, biochemical. inhibition, % at 3.98 µM. actives 45% (n = 360); in the data active = inhibition above about 20%;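 also: 0% = DMSO vehicle and 100% = wells without protein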
* hit, by the source's call; / = not tested or not shown. In the library only some 2.5% were active in any assay of this set; here they are far more common.

SMILES	MsrA act	MsrA inhibitor	NadD inh	NR2E3 ag-1	NR2E3 ag-2	GalR3 antag	NR2E3 ag confirm	PPARg-NCOR2 ctr
COc1ccc(Cl)cc1NC(=O)C(OC)c1ccccc1 (stereo unspecified)	1	1	-7	4	-4	-7	/	/
COC(=O)c1cc2c(-c3ccccc3)c(C)c3ccccn3c-2c1C(=O)OC	0	1	-6	28*	-35	-4	30*	29*
COc1ccc(NC(=O)C2CCN(S(=O)(=O)c3ccc(N4CCCC4=O)cc3)CC2)c(OC)c1	-1	0	2	-1	11	-7	/	/
CCc1c(C(=O)Nc2ccccc2)c(C)[nH]c(=S)c1C#N	-2	0	1	30*	-4	-2	2	-3
O=C(O)C1CCN(c2nc(-c3ccccc3)c3cc(Br)ccc3n2)CC1	-4	1	2	21*	-59	-12	24*	25*
Cc1cc(-n2c(SCC(=O)NCCC3=CCCCC3)nc3n[nH]c(C)c3c2=N)ccc1Cl	-3	0	7	59*	19	-9	10	3
O=C(CSc1nc2ccccc2c(=O)n1Cc1ccccc1)NCc1ccco1	0	1	3	31*	-11	-8	4	12
COc1ccc(Cn2c(-c3ccc(OC)cc3)nc3c(c(=O)c4ccccc4n3C)c2=O)cc1	/	/	/	41*	/	/	29*	20*
CCCn1c(C)cs/c1=N\C(=S)Nc1ccccc1	-14	1	4	26*	1	-3	17	14
CCN(CC(=O)Nc1ccccc1C(F)(F)F)C(=O)CSCc1ccc(C)cc1	0	0	-4	-1	-7	-5	/	/
COc1ccc(-c2nn(-c3ccccc3)cc2/C=C2/SC(=S)N(CCC(=O)O)C2=O)c(C)c1	-7	0	25	4	-3	-7	/	/
COC(=O)CCCCC1SCC2NC(=O)NC21O (stereo unspecified)	-2	2	0	76*	-22	-7	80*	80*
CCOC(=O)c1ccc(N2CSC3=C(C#N)C(c4cccs4)CC(=O)N3C2)cc1 (stereo unspecified)	1	0	-6	27*	-11	/	-5	38*
CCN(CC)c1nc(N)c([N+](=O)[O-])c(NCCO)n1	-3	4.7*	-1	5	17	6	/	/
CC(C)(C)c1ccc(S(=O)(=O)/N=C2\C=C(NS(=O)(=O)c3ccccc3)C(=O)c3ccccc32)cc1	0	0	40*	2	-8	-8	/	/
N#Cc1c(NC(=O)c2ccccc2Cl)n(Cc2ccccc2)c2nc3ccccc3nc12	-2	1	32*	3	87*	-2	/	/
C/C=C(\C)C(=O)Nc1cccc(C2=NOC3(C2)C[C@@H](C(N)=O)N(C(=O)c2cc([N+](=O)[O-])cc([N+](=O)[O-])c2C)C3)c1 (stereo partly specified)	-1	2	13	1	16	-2	/	/
Cc1nc(CCNC(=O)Cc2ccccc2)cs1	-1	0	-6	2	5	1	/	/
Cc1cccc(NC(=O)CSc2ncnc3c2oc2ccccc23)c1	-6	-2	-4	60*	5	4	66*	72*
COCCNC(=O)c1cc(-c2ccc3c(c2)OCO3)on1	0	-2	1	3	-102	-6	/	/
CCOc1ccc(/C(O)=C2/C(=O)C(=O)N(CCOCCO)C2c2ccc(F)cc2)cc1 (stereo unspecified)	-1	2	4	20*	13	-2	14	7
COC(=O)c1cc(Br)c(=O)n(-c2nccs2)c1	0	2	3	25*	4	-1	22*	24*
CNc1ccc(Br)cc(C(=O)/C=C/c2ccc(OC)cc2)c1=O	-8	2	25	-2	-21	-1	/	/
Cc1cc(=O)n(C2CCS(=O)(=O)C2)[nH]1 (stereo unspecified)	0	1	1	33*	-10	-1	-5	-4
CSc1nc(-c2ccccc2)c(C#N)c(=O)[nH]1	-3	3	-3	22*	-29	-5	22*	25*
CC(=O)N1CCN(C(=O)c2cccc(S(=O)(=O)NCc3ccccc3)c2)CC1	-6	1	-2	1	-8	-1	/	/
